Here are results for two molecules from paper PMC5529739 (CPT: Pharmacometrics & Systems Pharmacology, 2017).

Data set [1] can be described thus: Population PK model of selexipag and ACT-333679 in PAH patients. It counts as in vivo, human. Conditions: for Vd/F: human, plasma, oral; for AUC over a dosing interval at steady state, higher in PAH patients than in healthy subjects: patient model vs healthy subject model.
Data set [2] is classed as in vivo, human. The gist of the method:
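Oral b.i.d. dosing titrated in 200 μg steps to each patient's tolerated dose, max 1,600 μg b.i.d. Trough plasma samples at baseline and weeks 4–52, plus one week-16 window sample. Model-predicted steady-state AUC at the individual maintenance dose gave AUCcombined (1/38 parent + 37/38 metabolite); placebo exposure was set to 2.5 ng/mL. Lab values were averaged per subject over weeks 8–52, not imputed, and fitted by log-linear regression on log10 exposure and baseline.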

The conditions of data set [3]: cited from earlier work.
The subject of the next data set is platelet aggregation. As to conditions: clinically relevant concentrations, healthy subjects; cited from earlier work.
The conditions of data set [4]: range 100–1,800 μg; cited from earlier work.
The next data set concerns human IP receptor. As to conditions: human pulmonary arterial smooth muscle cells, cellular shape change; cited from earlier work.
Where [5] appears, read: PAH patients, population estimate.
[6] abbreviates: body weight 96 kg vs reference patient 70 kg.
Setting [7] is: total bilirubin 5 μmol/L vs reference 10 μmol/L.
The mark [8] stands for this setting: total bilirubin 25 μmol/L vs reference 10 μmol/L.

The term Vd/F denotes the volume of distribution divided by bioavailability.

For the molecule `CC(C)N(CCCCOCC(=O)NS(C)(=O)=O)c1cnc(-c2ccccc2)c(-c2ccccc2)n1` [selexipag, Selexipag], in data set [1] (setting [5]), the “k12, transfer rate constant central to peripheral compartment selexipag” value is 0.09 h⁻¹; the “k21, transfer rate constant peripheral to central compartment selexipag” value is 0.06 h⁻¹; the “ka, absorption rate constant” value was 0.71 h⁻¹; the “kmet, metabolism rate constant selexipag to ACT-333679” value is 0.67 h⁻¹. The “CL/F, apparent selexipag clearance” value in data set [1] (PAH patients, population estimate, 70 kg, total bilirubin 10 μmol/L) is given as 19.10 L/h. The “AUCss, covariate effect on exposure over a steady-state dosing interval” value (from here on “AUCss … over a steady-state dosing interval”) in data set [1] (body weight 51 kg vs reference patient 70 kg) is on record as “+30%”. In addition, in data set [1] (setting [6]), the “AUCss … over a steady-state dosing interval” value is −20%. Besides, in data set [1], the Vd/F turned out to be 12.9 L and the “AUC over a dosing interval at steady state, higher in PAH patients than in healthy subjects” value stood at 30%. Moreover, the “AUCss … over a steady-state dosing interval” value in data set [1] (male vs female) is recorded as “No change”. In data set [1] (power coefficient, CL=CLpop (bilirubin/10)^coefficient, bilirubin at baseline), the “Total bilirubin on CL/F, covariate effect” value was −0.40. Moreover, in data set [1] (power coefficient, CL=CLpop (bw/70)^coefficient), the “Body weight on CL/F, covariate effect” value is 0.61. Also, the “Body weight on Vp/F, covariate effect” value in data set [1] (power coefficient, Vp=Vp,pop (bw/70)^coefficient) was found to be 1.2. Further, in data set [1] (setting [7]), the “AUCss … over a steady-state dosing interval” value is listed as −20%. Further, the “AUCss … over a steady-state dosing interval” value in data set [1] (setting [8]) is given as “+30%”. Besides, in data set [2] (AUCcombined at steady state), the “Probability of a treatment-emergent AE of hemorrhage and gastrointestinal hemorrhage: relationship to exposure” value is “no statistically significant relationship to exposure”. The “Total bilirubin, model-predicted” value in data set [2] (at the highest exposure, 12.03 μmol/L with placebo) was 10.58 µmol/L. Further, the “Hemoglobin, model-predicted” value in data set [2] (at the highest exposure, 138.84 G/L with placebo) is 134.58 G/L. Besides, in data set [2] (at the highest exposure, 667 with no exposure (placebo)), the “Plasma NT pro-BNP, model-predicted” value is reported as 475 ng/mL. Further, the “6-MWD at steady state, model-predicted” value in data set [2] (at the highest predicted steady-state exposure, reference patient, 369 m on placebo) is 392 m. In data set [3] (99% confidence interval 0.46–0.78, P < 0.001), the “Hazard ratio for a primary endpoint event (death or a complication associated with underlying PAH) vs placebo” value was 0.6. Moreover, the “NT pro-BNP levels in the presence of selexipag” value in data set [3] is given as “significantly lower”. Further, the “6-MWD difference between placebo and selexipag” value in data set [3] (week 26, across doses) was 12 m. Also, the “Effect on platelet aggregation” value in the data set with platelet aggregation is “no effect”. The “Dose proportionality of PK” value in data set [4] is “dose‐proportional”.

For `CC(C)N(CCCCOCC(=O)O)c1cnc(-c2ccccc2)c(-c2ccccc2)n1` [ACT‐333679], the “k43, transfer rate constant peripheral to central compartment ACT-333679” value in data set [1] (setting [5]) was 0.18 h⁻¹. In addition, the “AUCss … over a steady-state dosing interval” value in data set [1] (setting [6]) is −10%; in data set [1] (male vs female), −13%; in data set [1] (setting [7]), −20%; in data set [1] (setting [8]), “+30%”. This molecule also yielded a Vd/F in data set [1] of 4.65 L. Besides, the “AUC over a dosing interval at steady state, higher in PAH patients than in healthy subjects” value in data set [1] was 20%. Further, the “Body weight on Vm/F, covariate effect” value in data set [1] (power coefficient, Vm=Vm,pop (bw/70)^coefficient) was 0.88. In addition, the “Potency in activating the human IP receptor relative to selexipag” value in the data set with human IP receptor is recorded as 37 fold. Also, the “Effect on platelet aggregation” value in the data set on platelet aggregation is listed as “no effect”.
